# Source: ChEMBL document CHEMBL1177725, “6-(3,4-dichlorophenyl)-1-[(methyloxy)methyl]-3-azabicyclo[4.1.0]heptane: a new potent and selective triple reuptake inhibitor” (J Med Chem, 2010)
# Legend:
# Rattus norvegicus [1] = test: Ex vivo SERT occupancy in Sprague-Dawley rat dorsal raphe at 10 mg/kg, po […] by autoradiography; format: functional
# Rattus norvegicus [2] = test: Ex vivo SERT occupancy in Sprague-Dawley rat superior coulliculus at 10 mg/kg, po […] by autoradiography; format: functional
# Rattus norvegicus [3] = test: Ex vivo SERT occupancy in Sprague-Dawley rat striatum at 10 mg/kg, po […] by autoradiography; format: functional
# Rattus norvegicus [4] = test: Ex vivo SERT occupancy in Sprague-Dawley rat cortex at 10 mg/kg, po after 1 hr by autoradiography; format: functional
# Outline: (§1)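 Oral dosing in rats. SERT occupancy was taken from [3H]citalopram binding to brain cortex prepared 1 h after administration.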
# Rattus norvegicus [5] = test: Ex vivo SERT occupancy in Sprague-Dawley rat cortex at 20 mg/kg, po after 1 hr by autoradiography; format: functional; outline: as §1
# Rattus norvegicus [6] = test: Ex vivo SERT occupancy in Sprague-Dawley rat cortex at 3 mg/kg, po after 1 hr by autoradiography; format: functional; outline: as §1
# Rattus norvegicus [7] = test: Ex vivo SERT occupancy in Sprague-Dawley rat cortex at 1 mg/kg, po after 1 hr by autoradiography; format: functional; outline: as §1
# Rattus norvegicus [8] = test: Ex vivo SERT occupancy in Sprague-Dawley rat cortex at 0.3 mg/kg, po after 1 hr by autoradiography; format: functional; outline: as §1
# Rattus norvegicus [9] = test: Ex vivo SERT occupancy in Sprague-Dawley rat cortex at 0.1 mg/kg, po after 1 hr by autoradiography; format: functional
# Rattus norvegicus [10] = test: Ex vivo SERT occupancy in Sprague-Dawley rat cortex at 0.03 mg/kg, po after 1 hr by autoradiography; format: functional; outline: as §1
# [11] = Ratio of drug level in brain to blood in rat; format: ADME, tissue-based
# [12] = Half life in rat; format: ADME, organism-based; conditions: in vivo
# [13] = Blood clearance in rat; format: ADME, organism-based
# [14] = Volume of distribution in rat; format: ADME, organism-based; conditions: in vivo
# [15] = Oral bioavailability in rat; format: ADME, organism-based; conditions: in vivo
# [16] = target: Sodium-dependent dopamine transporter (Mus musculus, UniProt Q61327); test: Displacement of [3H]WIN-35428 from DAT in mouse brain; format: tissue-based
# [17] = target: Sodium-dependent noradrenaline transporter (Mus musculus, UniProt O55192); test: Displacement of [3H]nisoxetine from NET in mouse brain; format: tissue-based
# [18] = target: Sodium-dependent serotonin transporter (Mus musculus, UniProt Q60857); test: Displacement of [3H]-citalopram from SERT in mouse cortex after 2 hrs by liquid scintillation counting
# Outline: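 Mouse cortex membranes (7 μg protein/well) were incubated 2 h at room temperature with [³H]citalopram, added at 0.25 nM. Test compound came from a 100× DMSO solution. Nonspecific binding was defined with 10 μM fluoxetine (final). Bound ligand was collected by filtration on PEI-presoaked GF/B filters, washed with ice-cold 0.9% NaCl and scintillation counted. A four-parameter logistic fit gave pIC50, converted to pKi by Cheng-Prusoff.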
# [19] = target: Sodium-dependent dopamine transporter (Rattus norvegicus, UniProt P23977); test: Displacement of [3H]WIN-35428 from DAT in rat striatum after 2 hrs by liquid scintillation counting
# [20] = target: Sodium-dependent serotonin transporter (Rattus norvegicus, UniProt P31652); test: Displacement of [3H]-citalopram from SERT in rat cortex after 2 hrs by liquid scintillation counting
# [21] = target: T1, Sodium-dependent dopamine transporter (Homo sapiens, UniProt Q01959); test: Inhibition of [3H]dopamine reuptake at human DAT expressed in pig LLCPK cells after 1 hr; format: cell-based
# Outline: (§2)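 Uptake SPA on stably transfected LLCPK cells with SPA beads (1.5 mg/mL SERT, NET; 2 mg/mL DAT) and 0.02% Pluronic F-127 in 20 mM HEPES, 145 mM NaCl, 5 mM KCl, pH 7.4. Cells/well: SERT 25 000, NET 50 000, DAT 75 000. Started by adding 35 nM [3H]serotonin, 45 nM [3H]noradrenalin or 75 nM [3H]dopamine (solutions added); 1 h, room temperature; four-parameter fit; n = 3.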
# [22] = target: T2, Sodium-dependent noradrenaline transporter (Homo sapiens, UniProt P23975); test: Inhibition of [3H]noradrenalin reuptake at human NET expressed in pig LLCPK cells after 1 hr; format: cell-based; outline: as §2
# [23] = target: T3, Sodium-dependent serotonin transporter (Homo sapiens, UniProt P31645); test: Inhibition of [3H]serotonin reuptake at human SERT expressed in pig LLCPK cells after 1 hr; format: cell-based; outline: as §2
# [24] = target: T1, Sodium-dependent dopamine transporter; test: Displacement of [3H]WIN-35428 from human recombinant DAT by SPA
# Outline: (§3)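 SPA binding on BacMam-expressed human transporter membranes (SERT 6, NET 40, DAT 20 μg/mL) with SPA beads (1 mg/mL SERT; 2 mg/mL NET, DAT), 0.02% Pluronic F-127. Radioligands: 3 nM [3H]citalopram (SERT), 10 nM [3H]nisoxetine (NET), 10 nM [3H]WIN-35,428 (DAT). Buffer 20 mM HEPES, 145 mM NaCl, 5 mM KCl, pH 7.4; overnight, room temperature; imager read; four-parameter fit, Cheng-Prusoff pKi.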
# [25] = target: T2, Sodium-dependent noradrenaline transporter; test: Displacement of [3H]nisoxetine from human recombinant NET by SPA; outline: as §3
# [26] = target: T3, Sodium-dependent serotonin transporter; test: Displacement of [3H]citalopram from human recombinant SERT by SPA; outline: as §3
# Cytochrome P450 3A4 = Cytochrome P450 3A4 (Homo sapiens, UniProt P08684); test: Inhibition of human CYP3A4 after 10 mins; format: ADME
# Outline: (§4)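 Recombinant human CYP bactosomes (0.1 mg/mL) were pre-incubated 10 min at 37 °C in 50 mM phosphate pH 7.4 with compound (0.1–10 μM) and a fluorogenic substrate. Substrates: ethoxyresorufin 0.5 μM (1A2), FCA 50 μM (2C9), BMC 10 μM (2C19), MMC 10 μM (2D6), DEF 1 μM or 7-BQ 25 μM (3A4). Adding an NADPH-regenerating system started the reaction, and metabolite fluorescence was read over 10 min. The IC50 came from rate as percent of control; miconazole served as positive control, with triplicates.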
# Cytochrome P450 2D6 = Cytochrome P450 2D6 (Homo sapiens, UniProt P10635); test: Inhibition of human CYP2D6 after 10 mins; format: ADME; outline: as §4
# Cytochrome P450 2C19 = Cytochrome P450 2C19 (Homo sapiens, UniProt P33261); test: Inhibition of human CYP2C19 after 10 mins; format: ADME; outline: as §4
# Cytochrome P450 2C9 = Cytochrome P450 2C9 (Homo sapiens, UniProt P11712); test: Inhibition of human CYP2C9 after 10 mins; format: ADME; outline: as §4
# Cytochrome P450 1A2 = target: T4, Cytochrome P450 1A2 (Homo sapiens, UniProt P05177); test: Inhibition of human CYP1A2 after 10 mins; format: ADME; outline: as §4
# T4 sequence (P05177 whole entry): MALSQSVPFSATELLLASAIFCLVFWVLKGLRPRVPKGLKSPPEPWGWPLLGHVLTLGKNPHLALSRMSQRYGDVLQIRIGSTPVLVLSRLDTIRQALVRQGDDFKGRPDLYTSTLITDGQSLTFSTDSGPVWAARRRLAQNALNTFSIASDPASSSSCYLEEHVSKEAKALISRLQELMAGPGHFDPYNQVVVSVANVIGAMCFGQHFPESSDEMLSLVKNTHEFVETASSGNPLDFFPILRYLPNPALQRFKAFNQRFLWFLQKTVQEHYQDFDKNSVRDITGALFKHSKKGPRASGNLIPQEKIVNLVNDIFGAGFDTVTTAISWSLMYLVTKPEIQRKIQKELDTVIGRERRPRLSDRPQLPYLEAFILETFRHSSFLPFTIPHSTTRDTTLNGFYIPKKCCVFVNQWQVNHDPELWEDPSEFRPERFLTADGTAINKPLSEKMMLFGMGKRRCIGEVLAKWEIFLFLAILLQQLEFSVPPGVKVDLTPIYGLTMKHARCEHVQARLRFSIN
# [27] = target: T1, Sodium-dependent dopamine transporter; test: Displacement of [N-methyl-3H]WIN-35428 from human recombinant DAT expressed in pig LLCPK cells after 2 hrs by liquid scintillation counting; format: cell-based
# [28] = target: T2, Sodium-dependent noradrenaline transporter; test: Displacement of [N-methyl-3H]nisoxetine from human recombinant NET expressed in pig LLCPK cells after 2 hrs by liquid scintillation counting; format: cell-based
# Rattus norvegicus [29] = test: Ex vivo SERT occupancy in Sprague-Dawley rat substantia nigra at 10 mg/kg, po […] by autoradiography; format: functional
# [30] = target: T3, Sodium-dependent serotonin transporter; test: Displacement of [N-methyl-3H]citalopram from human recombinant SERT expressed in pig LLCPK cells after 2 hrs by liquid scintillation counting; format: cell-based
# Transporter = Transporter (Rattus norvegicus, UniProt Q63380); test: Displacement of [3H]nisoxetine from NET in rat hippocampus after 2 hrs by liquid scintillation counting; format: tissue-based
# Outline: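 Rat hippocampus membranes (40 μg protein/well), competition filtration binding run as for human recombinant NET: 1.5 nM [3H]nisoxetine, test compound added from 100x DMSO solution, 10 μM desipramine for nonspecific binding. Incubated for 2 h at room temperature, filtered on PEI-presoaked GF/B, and washed with ice-cold 0.9% NaCl. Read by scintillation counting; four-parameter logistic pIC50 converted to pKi by Cheng-Prusoff.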
# T1 sequence (Q01959 whole entry): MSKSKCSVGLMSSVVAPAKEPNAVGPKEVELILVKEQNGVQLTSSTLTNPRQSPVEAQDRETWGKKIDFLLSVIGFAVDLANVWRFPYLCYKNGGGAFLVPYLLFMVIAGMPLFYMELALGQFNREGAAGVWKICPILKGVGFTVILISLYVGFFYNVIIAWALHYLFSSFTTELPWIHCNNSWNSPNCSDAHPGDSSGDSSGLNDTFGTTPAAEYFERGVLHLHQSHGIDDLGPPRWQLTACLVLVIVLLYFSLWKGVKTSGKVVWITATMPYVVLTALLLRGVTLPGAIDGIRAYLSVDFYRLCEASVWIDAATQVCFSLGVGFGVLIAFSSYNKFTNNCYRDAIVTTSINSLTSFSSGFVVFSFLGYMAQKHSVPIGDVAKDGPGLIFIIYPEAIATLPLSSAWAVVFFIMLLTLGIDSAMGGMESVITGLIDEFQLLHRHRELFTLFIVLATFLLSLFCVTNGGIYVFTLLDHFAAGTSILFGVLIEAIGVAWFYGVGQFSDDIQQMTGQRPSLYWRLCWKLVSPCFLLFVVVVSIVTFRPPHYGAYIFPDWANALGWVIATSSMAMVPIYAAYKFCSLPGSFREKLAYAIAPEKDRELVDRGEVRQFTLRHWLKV
# T3 sequence (P31645 whole entry): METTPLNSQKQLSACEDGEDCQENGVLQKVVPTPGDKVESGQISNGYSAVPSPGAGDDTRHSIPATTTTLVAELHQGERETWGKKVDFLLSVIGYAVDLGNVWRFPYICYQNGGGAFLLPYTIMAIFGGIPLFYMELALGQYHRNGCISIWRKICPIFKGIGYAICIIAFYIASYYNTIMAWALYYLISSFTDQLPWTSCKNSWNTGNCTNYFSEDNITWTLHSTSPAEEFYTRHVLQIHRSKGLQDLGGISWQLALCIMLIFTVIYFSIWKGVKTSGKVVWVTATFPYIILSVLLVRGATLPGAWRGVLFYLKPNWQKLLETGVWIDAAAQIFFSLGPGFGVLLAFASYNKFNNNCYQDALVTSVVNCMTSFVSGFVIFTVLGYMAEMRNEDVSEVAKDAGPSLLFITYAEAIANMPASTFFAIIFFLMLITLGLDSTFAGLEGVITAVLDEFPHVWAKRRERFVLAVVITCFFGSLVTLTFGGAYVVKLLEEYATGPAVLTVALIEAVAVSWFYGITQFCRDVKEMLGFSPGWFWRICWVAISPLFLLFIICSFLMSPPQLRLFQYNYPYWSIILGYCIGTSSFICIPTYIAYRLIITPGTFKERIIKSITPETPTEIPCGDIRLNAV
# T2 sequence (P23975 whole entry): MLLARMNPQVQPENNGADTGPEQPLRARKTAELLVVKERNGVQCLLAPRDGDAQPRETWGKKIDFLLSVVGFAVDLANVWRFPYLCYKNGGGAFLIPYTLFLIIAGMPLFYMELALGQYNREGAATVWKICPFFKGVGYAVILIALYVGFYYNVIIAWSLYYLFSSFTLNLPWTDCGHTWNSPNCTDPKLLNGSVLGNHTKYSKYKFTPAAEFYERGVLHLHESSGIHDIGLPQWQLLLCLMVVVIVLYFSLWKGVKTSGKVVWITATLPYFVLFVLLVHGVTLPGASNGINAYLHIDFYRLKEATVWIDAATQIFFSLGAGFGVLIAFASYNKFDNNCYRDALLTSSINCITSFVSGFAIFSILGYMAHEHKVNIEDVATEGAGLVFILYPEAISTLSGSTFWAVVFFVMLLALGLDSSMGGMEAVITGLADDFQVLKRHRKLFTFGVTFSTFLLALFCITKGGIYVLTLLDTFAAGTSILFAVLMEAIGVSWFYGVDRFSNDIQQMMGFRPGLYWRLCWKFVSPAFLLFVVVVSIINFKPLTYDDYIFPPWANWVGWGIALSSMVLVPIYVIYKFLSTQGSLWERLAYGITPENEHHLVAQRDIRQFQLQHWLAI
# Chain of Sodium-dependent serotonin transporter (Rattus norvegicus, UniProt P31652) (P31652 whole entry): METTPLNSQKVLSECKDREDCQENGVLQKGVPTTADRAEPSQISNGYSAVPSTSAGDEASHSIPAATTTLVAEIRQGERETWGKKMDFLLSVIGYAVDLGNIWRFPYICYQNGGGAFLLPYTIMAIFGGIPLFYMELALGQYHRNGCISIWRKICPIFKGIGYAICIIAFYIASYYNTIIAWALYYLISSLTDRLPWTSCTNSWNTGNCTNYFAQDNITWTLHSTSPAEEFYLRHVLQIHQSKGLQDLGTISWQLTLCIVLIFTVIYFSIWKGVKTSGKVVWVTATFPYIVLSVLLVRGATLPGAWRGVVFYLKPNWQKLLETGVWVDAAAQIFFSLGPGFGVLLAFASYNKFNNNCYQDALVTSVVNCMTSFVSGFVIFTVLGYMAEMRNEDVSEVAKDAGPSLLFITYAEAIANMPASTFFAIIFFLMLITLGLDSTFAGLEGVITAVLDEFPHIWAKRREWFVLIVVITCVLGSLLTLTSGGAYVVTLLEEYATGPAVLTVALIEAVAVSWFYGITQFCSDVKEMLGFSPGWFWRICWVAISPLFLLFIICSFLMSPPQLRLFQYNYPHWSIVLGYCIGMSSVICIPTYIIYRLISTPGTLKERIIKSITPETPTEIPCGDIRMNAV
# Chain of Cytochrome P450 2C9 (P11712 whole entry): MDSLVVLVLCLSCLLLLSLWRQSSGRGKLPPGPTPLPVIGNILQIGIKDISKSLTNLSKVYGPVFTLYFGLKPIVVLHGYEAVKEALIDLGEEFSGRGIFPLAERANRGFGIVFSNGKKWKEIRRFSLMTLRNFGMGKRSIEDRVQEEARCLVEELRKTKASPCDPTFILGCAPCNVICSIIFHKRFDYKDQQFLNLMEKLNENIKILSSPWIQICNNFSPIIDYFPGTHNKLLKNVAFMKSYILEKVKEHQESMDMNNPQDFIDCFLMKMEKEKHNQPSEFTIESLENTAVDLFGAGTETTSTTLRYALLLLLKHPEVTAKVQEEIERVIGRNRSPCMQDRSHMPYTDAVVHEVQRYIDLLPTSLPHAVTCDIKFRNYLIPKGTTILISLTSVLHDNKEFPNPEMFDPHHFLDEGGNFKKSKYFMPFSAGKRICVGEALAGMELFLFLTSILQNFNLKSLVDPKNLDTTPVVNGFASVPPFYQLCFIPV
# Chain of Cytochrome P450 2C19 (P33261 whole entry): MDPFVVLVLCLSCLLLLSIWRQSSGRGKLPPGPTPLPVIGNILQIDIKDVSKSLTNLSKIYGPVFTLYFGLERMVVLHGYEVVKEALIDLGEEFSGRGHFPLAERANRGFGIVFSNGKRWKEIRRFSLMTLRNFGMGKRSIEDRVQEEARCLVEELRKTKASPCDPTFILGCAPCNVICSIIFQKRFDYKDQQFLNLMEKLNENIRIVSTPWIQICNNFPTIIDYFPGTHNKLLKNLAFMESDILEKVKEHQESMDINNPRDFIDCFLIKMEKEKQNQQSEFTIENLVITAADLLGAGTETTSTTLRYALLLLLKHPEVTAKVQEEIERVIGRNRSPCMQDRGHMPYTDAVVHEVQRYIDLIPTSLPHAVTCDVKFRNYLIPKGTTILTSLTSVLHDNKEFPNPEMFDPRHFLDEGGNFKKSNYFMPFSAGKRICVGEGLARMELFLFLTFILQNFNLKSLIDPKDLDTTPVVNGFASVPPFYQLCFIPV
# Chain of Sodium-dependent dopamine transporter (Mus musculus, UniProt Q61327) (Q61327 whole entry): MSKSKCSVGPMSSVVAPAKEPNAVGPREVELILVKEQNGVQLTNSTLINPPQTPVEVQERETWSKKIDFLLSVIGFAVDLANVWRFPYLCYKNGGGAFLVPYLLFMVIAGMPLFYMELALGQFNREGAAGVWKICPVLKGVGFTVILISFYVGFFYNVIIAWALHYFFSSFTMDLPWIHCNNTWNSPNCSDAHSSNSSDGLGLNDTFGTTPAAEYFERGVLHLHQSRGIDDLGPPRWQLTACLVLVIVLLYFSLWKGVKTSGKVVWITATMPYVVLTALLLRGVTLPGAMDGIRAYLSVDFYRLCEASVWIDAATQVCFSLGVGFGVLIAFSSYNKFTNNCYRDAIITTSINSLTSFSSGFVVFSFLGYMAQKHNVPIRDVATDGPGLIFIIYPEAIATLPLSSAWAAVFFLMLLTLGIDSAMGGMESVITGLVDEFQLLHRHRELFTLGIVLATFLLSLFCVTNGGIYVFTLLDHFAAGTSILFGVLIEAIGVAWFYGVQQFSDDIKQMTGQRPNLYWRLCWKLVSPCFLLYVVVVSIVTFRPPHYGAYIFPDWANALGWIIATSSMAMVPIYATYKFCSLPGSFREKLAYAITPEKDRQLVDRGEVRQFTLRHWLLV
# Chain of Cytochrome P450 3A4 (P08684 whole entry): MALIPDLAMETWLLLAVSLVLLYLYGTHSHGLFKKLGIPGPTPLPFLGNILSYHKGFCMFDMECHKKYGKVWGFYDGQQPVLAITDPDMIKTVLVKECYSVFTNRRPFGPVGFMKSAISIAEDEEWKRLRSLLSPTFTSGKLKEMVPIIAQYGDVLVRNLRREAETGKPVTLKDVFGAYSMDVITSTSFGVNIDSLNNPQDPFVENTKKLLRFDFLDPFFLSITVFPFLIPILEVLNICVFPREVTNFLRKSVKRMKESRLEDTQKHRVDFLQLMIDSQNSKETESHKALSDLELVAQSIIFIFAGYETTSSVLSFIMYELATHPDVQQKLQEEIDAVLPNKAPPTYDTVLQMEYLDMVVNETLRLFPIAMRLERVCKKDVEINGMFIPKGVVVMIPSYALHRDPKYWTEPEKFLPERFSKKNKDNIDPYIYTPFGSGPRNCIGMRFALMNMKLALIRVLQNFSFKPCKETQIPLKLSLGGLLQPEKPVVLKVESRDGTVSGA
# Chain of Sodium-dependent dopamine transporter (Rattus norvegicus, UniProt P23977) (P23977 whole entry): as the sequence (Q61327 whole entry) above, with P21S, V57A, S194A, R600H, V619L counted along it
smiles,measurement,setting,value
COC[C@@]12CNCC[C@]1(c1ccc(Cl)c(Cl)c1)C2 (relative stereo; 17) [GSK1360707],Activity,Rattus norvegicus [1],87.92%
same,Activity,Rattus norvegicus [2],>=95%
same,Activity,Rattus norvegicus [3],>=95%
same,Activity,Rattus norvegicus [4],>=95%
same,Activity,Rattus norvegicus [5],98.2%
same,Activity,Rattus norvegicus [6],82.8%
same,Activity,Rattus norvegicus [7],58.2%
same,Activity,Rattus norvegicus [8],36.3%
same,Activity,Rattus norvegicus [9],12.6%
same,Activity,Rattus norvegicus [10],4.6%
same,Kp,[11],6.3
same,half-life,[12],1.7 h
same,clearance,[13],48 mL/min
same,Vd,[14],5.8 L/kg
same,bioavailability,[15],54%
same,Ki,[16],10 nM
same,Ki,[17],1.58 nM
same,Ki,[18],1.58 nM
same,Ki,[19],10 nM
same,Ki,[20],1.26 nM
same,IC50,[21],2 nM
same,IC50,[22],2 nM
same,IC50,[23],3.98 nM
same,Ki,[24],12 nM
same,Ki,[25],12 nM
same,Ki,[26],1.05 nM
same,IC50,Cytochrome P450 3A4,10000 nM
same,IC50,Cytochrome P450 2D6,3000 nM
same,IC50,Cytochrome P450 2C19,10000 nM
same,IC50,Cytochrome P450 2C9,10000 nM
same,IC50,Cytochrome P450 1A2,10000 nM
same,Ki,[27],10 nM
same,Ki,[28],7.94 nM
same,Activity,Rattus norvegicus [29],>=95%
same,Ki,[30],0.631 nM
same,Ki,Transporter,2.51 nM
